In brackets after ≈: the same amount, converted by molar mass. Activity calls are given as the source filed them. No cut-off for these calls is given here.

Data set [1] deals with Nicotiana tabacum. The data set can be described thus: Induction of systemic acquired resistance in Nicotiana tabacum (tobacco) mosaic virus infected Nicotiana tabacum (tobacco) plant at 100 ug/mL at 25 degC for 72 hr. Format: functional. In short, it runs like this:
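Tobacco–TMV system used to assess induced resistance. The antiviral inhibition ratio was calculated from the mean number of viral lesions on inoculated leaves, relative to the matching control.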

Data set [2] has as its system Tobacco mosaic virus. The data set can be described thus: Antiviral activity against Tobacco mosaic virus (TMV) infected leaves assessed as viral inhibition at 100 ug/mL at 25 degC for 72 hr. Format: functional. The method, boiled down:
(§1)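 Systemic acquired resistance induction was assayed in a tobacco–TMV system. The antivirus inhibition ratio was calculated from the average number of viral lesions on inoculated leaves, relative to the corresponding control.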

The test system of data set [3] is Tobacco mosaic virus. The data set can be described thus: Antiviral activity against Tobacco mosaic virus (TMV) infected leaves assessed as viral inhibition at 50 ug/mL at 25 degC for 72 hr. It counts as functional. The method, boiled down: as §1
Data set [4] deals with Tobacco mosaic virus. Description: Antiviral activity against Tobacco mosaic virus (TMV) infected leaves assessed as viral inhibition at 500 ug/mL at 25 degC for 72 hr. Format: functional. In short, it runs like this:
as §1

For data set [5], the system named is Nicotiana tabacum. The data set can be described thus: Phytotoxicity against Nicotiana tabacum (tobacco) plant at 50 to 500 ug/mL. The conditions noted are these: in vivo. Format: organism-based.
Data set [6] relates to Rhizoctonia solani. Description: Fungicide activity against Rhizoctonia solani Kuhn assessed as growth inhibition at 50 ug/mL at 24 to 26 degC measured after 2 days. It counts as functional. As to conditions: 48 h, read-out: GI.
Another data set concerns Puccinia triticina. Description: Fungicide activity against Puccinia triticina assessed as growth inhibition at 50 ug/mL at 24 to 26 degC measured after 2 days. It counts as functional. The conditions noted are these: 48 h, read-out: GI.
Data set [7] has as its system Thanatephorus cucumeris. The data set can be described thus: Fungicide activity against Thanatephorus cucumeris assessed as growth inhibition at 50 ug/mL at 24 to 26 degC measured after 2 days. It counts as functional. The conditions noted are these: 48 h, read-out: GI.
Data set [8] concerns Botryosphaeria berengeriana. Description: Fungicide activity against Botryosphaeria berengeriana assessed as growth inhibition at 50 ug/mL at 24 to 26 degC measured after 2 days. Format: functional. The conditions noted are these: 48 h, read-out: GI.
Data set [9] relates to Phytophthora infestans. The data set can be described thus: Fungicide activity against Phytophthora infestans assessed as growth inhibition at 50 ug/mL at 24 to 26 degC measured after 2 days. It counts as functional. As to conditions: 48 h, read-out: GI.
For a further data set, the system named is Fusarium oxysporum. Description: Fungicide activity against Fusarium oxysporum assessed as growth inhibition at 50 ug/mL at 24 to 26 degC measured after 2 days. It counts as functional. The conditions noted are these: 48 h, read-out: GI.
Another data set deals with Colletotrichum lagenaria. The data set can be described thus: Fungicide activity against Colletotrichum lagenaria assessed as growth inhibition at 50 ug/mL at 24 to 26 degC measured after 2 days. It counts as functional. As to conditions: 48 h, read-out: GI.
In the next data set the test system is Cercospora beticola. The data set can be described thus: Fungicide activity against Cercospora beticola assessed as growth inhibition at 50 ug/mL at 24 to 26 degC measured after 2 days. Format: functional. The conditions noted are these: 48 h, read-out: GI.
A further data set concerns Mycosphaerella arachidis. The data set can be described thus: Fungicide activity against Mycosphaerella arachidis assessed as growth inhibition at 50 ug/mL at 24 to 26 degC measured after 2 days. Format: functional. As to conditions: 48 h, read-out: GI.
Data set [10] relates to Alternaria solani. The data set can be described thus: Fungicide activity against Alternaria solani assessed as growth inhibition at 50 ug/mL at 24 to 26 degC measured after 2 days. Format: functional. The conditions noted are these: 48 h, read-out: GI.
Data set [11] concerns Rhizoctonia solani. Description: Fungicide activity against Rhizoctonia solani assessed as growth inhibition at 24 to 26 degC measured after 2 days. As to conditions: 48 h. Format: functional, organism-based.
In data set [12] the test system is Thanatephorus cucumeris. The data set can be described thus: Fungicide activity against Thanatephorus cucumeris assessed as growth inhibition at 24 to 26 degC measured after 2 days. As to conditions: 48 h. It counts as functional, organism-based.
Data set [13] deals with Phytophthora infestans. Description: Fungicide activity against Phytophthora infestans assessed as growth inhibition at 24 to 26 degC measured after 2 days. Format: functional, organism-based. As to conditions: 48 h.
Another data set has as its system Macrophoma. The data set can be described thus: Fungicide activity against Macrophoma kuwatsukai assessed as growth inhibition at 24 to 26 degC measured after 2 days. It counts as functional, organism-based. As to conditions: 48 h.
Data set [14] concerns Fusarium oxysporum f. sp. cucumerinum. Description: Fungicide activity against Fusarium oxysporum f. cucumerinum assessed as growth inhibition at 24 to 26 degC measured after 2 days. Format: functional, organism-based. The conditions noted are these: 48 h.
Data set [15] deals with Alternaria solani. The data set can be described thus: Fungicide activity against Alternaria solani assessed as growth inhibition at 24 to 26 degC measured after 2 days. It counts as functional, organism-based. The conditions noted are these: 48 h.
The test system of another data set is Fusarium graminearum. Description: Fungicide activity against Fusarium graminearum assessed as growth inhibition at 50 ug/mL at 24 to 26 degC measured after 2 days. It counts as functional. The conditions noted are these: 48 h, read-out: GI.
The test system of another data set is Botrytis cinerea. Description: Fungicide activity against Botryotinia fuckeliana assessed as growth inhibition at 50 ug/mL at 24 to 26 degC measured after 2 days. It counts as functional. The conditions noted are these: 48 h, read-out: GI.

As a reminder, the inhibition is the relative decrease from the control value, in per cent. Turning to `NC(=O)c1ncn([C@@H]2O[C@H](CO)[C@@H](O)[C@H]2O)n1` [RIBAVIRIN], the outcome in the data set with Nicotiana tabacum [1] was inactive. In the data set with Tobacco mosaic virus [2], the inhibition at 100 µg/mL was 21.6%. Further, the inhibition at 50 µg/mL in the data set with Tobacco mosaic virus [3] was found to be 16.7%. Moreover, the inhibition at 500 µg/mL in the data set on Tobacco mosaic virus [4] is 37.9%.

Regarding `COc1ccc(C2=NN3C(c4snnc4C)=NNC3S2)cc1` (stereo unspecified), the Activity entry in the data set on Nicotiana tabacum [5] is “Toxic”. The inhibition at 50 µg/mL in the data set with Tobacco mosaic virus [3] is 17.9%. The inhibition of growth at 50 µg/mL is 11.1% in the data set with Rhizoctonia solani [6]; 10% in the data set on Puccinia triticina; 46.4% with Thanatephorus cucumeris [7]; 7.7% in [8]; 4.8% with Phytophthora infestans [9]; 44.4% in the data set on Fusarium oxysporum. The inhibition of growth at 50 µg/mL in the data set with Colletotrichum lagenaria came to 18.2%; with Cercospora beticola, 0%; with Mycosphaerella arachidis it was 7.7%; in the data set on Alternaria solani [10] it was 0%.

For `CCc1cc(C2=NN3C(c4snnc4C)=NNC3S2)nn1C` (stereo unspecified), the Activity entry in the data set with Nicotiana tabacum [5] was “Toxic”. For the same compound, the inhibition at 50 µg/mL in the data set on Tobacco mosaic virus [3] was found to be 34.8%. Also, the inhibition of growth at 50 µg/mL turned out to be 19.4% with Rhizoctonia solani [6]; 10% in the data set on Puccinia triticina; 30.4% in the data set on Thanatephorus cucumeris [7]; 12.8% in data set [8]; 4.8% in the data set on Phytophthora infestans [9]; 47.2% in the data set with Fusarium oxysporum. Further, the inhibition of growth at 50 µg/mL was determined as 0% in the data set with Colletotrichum lagenaria, 0% in the data set on Cercospora beticola, 7.7% with Mycosphaerella arachidis and 9.5% with Alternaria solani [10].

`Cc1nnsc1C1=NNC2SC(c3ccc(OC(F)(F)F)cc3)=NN12` (stereo unspecified): the Activity result in the data set with Nicotiana tabacum [5] is recorded as “Toxic”. Moreover, the inhibition at 50 µg/mL in the data set on Tobacco mosaic virus [3] was determined as 10.2%. For the same compound, the inhibition of growth at 50 µg/mL was 11.1% with Rhizoctonia solani [6]; 70% in the data set with Puccinia triticina; 30.4% in the data set with Thanatephorus cucumeris [7]; 17.9% in [8]; 4.8% in the data set with Phytophthora infestans [9]; 44.4% with Fusarium oxysporum. Moreover, the inhibition of growth at 50 µg/mL was found to be 18.2% in the data set with Colletotrichum lagenaria, 0% with Cercospora beticola, 15.4% in the data set with Mycosphaerella arachidis and 9.5% in the data set on Alternaria solani [10].

On to `Cc1nnsc1C1=NNC2SC(c3ccncc3)=NN12` (stereo unspecified), for which the Activity result in the data set with Nicotiana tabacum [5] is given as “Toxic”. Besides, the inhibition at 50 µg/mL with Tobacco mosaic virus [3] was determined as 27%. Moreover, the inhibition of growth at 50 µg/mL in the data set with Rhizoctonia solani [6] was 5.7%; in the data set on Puccinia triticina, 10%; in the data set with Thanatephorus cucumeris [7], 44.6%; in data set [8], 7.7%; with Phytophthora infestans [9] it was 0%; in the data set on Fusarium oxysporum it was 44.4%. Also, the inhibition of growth at 50 µg/mL in the data set with Colletotrichum lagenaria came out at 27.3%; in the data set with Cercospora beticola, 0%; in the data set on Mycosphaerella arachidis it was 23.1%; with Alternaria solani [10], 9.5%.

Regarding `Cc1nnsc1C1=NNC2SC(c3cccc([N+](=O)[O-])c3)=NN12` (stereo unspecified), the Activity entry in the data set on Nicotiana tabacum [5] is reported as “Toxic”. In the data set with Tobacco mosaic virus [2], the inhibition at 100 µg/mL was 44.4%. Further, the inhibition at 500 µg/mL with Tobacco mosaic virus [4] is 44.4%. Also, the inhibition of growth at 50 µg/mL came to 11.1% with Rhizoctonia solani [6]; 10% with Puccinia triticina; 25% in the data set with Thanatephorus cucumeris [7]; 12.8% in data set [8]; 54.8% with Phytophthora infestans [9]; 47.2% in the data set on Fusarium oxysporum. Further, the inhibition of growth at 50 µg/mL is 0% in the data set with Colletotrichum lagenaria, 0% in the data set on Cercospora beticola, 7.7% in the data set with Mycosphaerella arachidis and 9.5% in the data set on Alternaria solani [10].

In the data set on Nicotiana tabacum [1], `Cc1ccc(NC(=O)c2snnc2C)cc1Cl` [TIADINIL] returned an Activity of 48.92%. Moreover, the inhibition at 100 µg/mL in the data set on Tobacco mosaic virus [2] was 36.6%.

Broadly, the EC50 is the concentration at which the effect is half-maximal. With `Cc1nnsc1C1=NNC2SC(C(Cl)(Cl)Cl)=NN12` (stereo unspecified), the Activity entry in the data set on Nicotiana tabacum [5] is on record as “Toxic”. The inhibition at 100 µg/mL with Tobacco mosaic virus [2] stood at 33.3%. Besides, the inhibition at 500 µg/mL in the data set with Tobacco mosaic virus [4] came to 27.8%. In addition, the EC50 was 4.1 µg/mL (≈ 11.9 µM) in the data set with Rhizoctonia solani [11]; 2.5 µg/mL (≈ 7.27 µM) in the data set on Thanatephorus cucumeris [12]; 12.5 µg/mL (≈ 36.4 µM) with Phytophthora infestans [13]; 6.4 µg/mL (≈ 18.6 µM) in the data set on Macrophoma; 11.2 µg/mL (≈ 32.6 µM) in [14]; 14.6 µg/mL (≈ 42.5 µM) in the data set on Alternaria solani [15]. Besides, the inhibition of growth at 50 µg/mL in the data set on Rhizoctonia solani [6] was 83.3%; in the data set on Puccinia triticina it was 78.9%; with Thanatephorus cucumeris [7] it was 84.8%; in data set [8] it was 83.9%; with Phytophthora infestans [9], 70.7%; with Fusarium oxysporum it was 75%. Moreover, the inhibition of growth at 50 µg/mL in the data set on Colletotrichum lagenaria worked out at 64.7%; in the data set on Cercospora beticola, 71.4%; in the data set with Mycosphaerella arachidis it was 63.6%; in the data set on Alternaria solani [10], 66.7%.

For `Cc1nnsc1C1=NNC2SC(c3ccccc3OC(F)(F)F)=NN12` (stereo unspecified), in the data set with Nicotiana tabacum [5], the Activity entry is “Toxic”. Moreover, in the data set on Tobacco mosaic virus [3], the inhibition at 50 µg/mL worked out at 25%. Moreover, the inhibition of growth at 50 µg/mL with Rhizoctonia solani [6] amounted to 5.6%; with Puccinia triticina, 0%; in the data set with Thanatephorus cucumeris [7], 35.7%; in data set [8], 15.4%; in the data set with Phytophthora infestans [9], 0%; in the data set on Fusarium oxysporum, 86%. The inhibition of growth at 50 µg/mL with Colletotrichum lagenaria worked out at 45.5%; with Cercospora beticola it was 0%; with Mycosphaerella arachidis it was 7.7%; with Alternaria solani [10], 4.8%.

On to `Cc1nnsc1C1=NNC2SC(c3ccc([N+](=O)[O-])cc3)=NN12` (stereo unspecified), for which the Activity entry in the data set with Nicotiana tabacum [5] is reported as “Toxic”. In the data set on Tobacco mosaic virus [2], the inhibition at 100 µg/mL stood at 16.7%. In addition, the inhibition at 500 µg/mL with Tobacco mosaic virus [4] turned out to be 52.9%. Besides, the inhibition of growth at 50 µg/mL with Thanatephorus cucumeris [7] came out at 32.4%; in data set [8] it was 34.9%; with Phytophthora infestans [9] it was 22.2%; in the data set with Fusarium graminearum, 11.9%; with Fusarium oxysporum, 20.9%; with Colletotrichum lagenaria, 13.8%. Further, the inhibition of growth at 50 µg/mL in the data set with Cercospora beticola turned out to be 14.3%; in the data set on Mycosphaerella arachidis, 30.8%; with Botrytis cinerea, 60%; with Alternaria solani [10] it was 26.7%.

For the origin of these results see ChEMBL document CHEMBL3044632, “Synthesis, crystal structure, and biological activity of 4-methyl-1,2,3-thiadiazole-containing 1,2,4-triazolo[3,4-b][1,3,4]thiadiazoles” (J Agric Food Chem, 2010).
